Results collected from several papers.
Observed: cell growth or viability

`CCOC(=O)c1cc(O)c(O)c(O)c1` has a CC50 of > 256 µg/mL (MDBK; MTT; 72 h).
With `O=C1CCC(N2C(=O)c3cccc(NCc4cn(Cc5ccc(-c6nc7cc(-c8ccccc8)ccn7c6Nc6ccc(C(=O)O)cc6)cc5)nn4)c3C2=O)C(=O)N1` (centres unmarked) the CC50 was 105 µM (MCF7; 72 h).
`Nc1ccn([C@@H]2O[C@H](CO)[C@@H](O)C2(F)F)c(=O)n1` gave a viability of 51.3% (MCF7; MTT; 2.5 µg/mL; 24 h).
`[N-]=[N+]=N[C@]1(CO)O[C@@H](n2ccc(N)nc2=O)[C@@H](F)[C@@H]1O` has a CC50 of > 50 µM (Calu-3; ATP luminescence; 72 h).
The CC50 of `NC(=O)c1ncn([C@@H]2O[C@H](CO)[C@@H](O)[C@H]2O)n1` is reported as 176 µM (HEp-2; CCK-8; 5 days).
With `CC(C)(C)c1cc([N+](=O)[O-])cc(C=O)c1O` the CC50 was > 12.5 µM (TZM-bl; resazurin).
For `CN(Cc1cn(Cc2ccc(-c3nc4cc(-c5ccccc5)ccn4c3Nc3ccc(C(=O)O)cc3)cc2)nn1)c1cccc2c1C(=O)N(C1CCC(=O)NC1=O)C2=O` (centres unmarked), the CC50 was 129 µM (MCF7; 72 h).
For `CCCCCCCCC(=O)OC[C@H]1O[C@@](C#N)(c2ccc3c(N)ncnn23)[C@H](O)[C@@H]1O`, the CC50 was 45.5 µM (HEp-2; CCK-8; 5 days).
`CC(=O)OC[C@H]1O[C@@H]([S-])[C@H](OC(C)=O)[C@@H](OC(C)=O)[C@@H]1OC(C)=O.CCP(CC)CC.[Au+]` has a CC50 of 2.83 µM (THP-1; ATP luminescence; 72 h).
`COc1cccc(C=NNC(=S)NN)c1OC` has a CC50 of > 12.5 µM (TZM-bl; resazurin).
With `N#C[C@@]1(c2ccc3c(N)ncnn23)O[C@H](COC(=O)C2CCC(F)CC2)[C@@H](O)[C@H]1O` (some centres unmarked) the CC50 was 53.3 µM (HEp-2; CCK-8; 5 days).
